# Experimental data taken from ChEMBL document CHEMBL4196020, “Original antileishmanial hits: Variations around amidoximes” (Eur J Med Chem, 2018).
# pIC50: −log10 of the molar value.
# Columns and labels:
# [1] = Cytotoxicity against Balb/c mouse peritoneal macrophages assessed as reduction in cell viability after 72 hrs by resazurin assay; type: cell-based, Peritoneal macrophage
# Procedure, shortened: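 Peritoneal cells collected by lavage in RPMI 1640 with 10% HIFCS, 2 mM L-glutamine, 1 mM pyruvate, streptomycin and penicillin. Adjusted to 1.0×10^6 cells/mL, plated in triplicate, 1 h at 37 °C in 5% CO2, non-adherent cells washed off. […] Three independent experiments, mean ± SD.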
# [2] = test system: Leishmania amazonensis; test: Antileishmanial activity against Leishmania amazonensis MHOM/BR/77/LTB0016 promastigotes after 72 hrs by resazurin dye based assay; type: functional, organism-based; conditions: MHOM/BR/77/LTB0016, 72 h
# Procedure, shortened: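 Promastigotes grown in Schneider's insect medium with 10% HIFCS, started at 1.0×10^6 cells/mL with or without a range of compound concentrations, 26 °C for 72 h. Viability read by resazurin. IC50 by logarithmic regression. Three independent experiments in triplicate, mean ± SD.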
# [3] = Solubility of the compound in Schneider's insect medium supplemented with 10% HIFCS; type: physicochemical
# [4] = Selectivity index, ratio of CC50 for cytotoxicity against Balb/c mouse peritoneal macrophages to IC50 for antileishmanial activity against Leishmania amazonensis MHOM/BR/77/LTB0016 promastigotes; type: toxicity; conditions: read-out: Ratio CC50/IC50
# Procedure, shortened: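 SI calculated as macrophage CC50 divided by promastigote IC50. Both values come from 72 h assays: macrophages in RPMI at 37 °C and promastigotes in Schneider's medium at 26 °C with resazurin read-out.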
# [5] = Solubility of the compound in RPMI 1640 medium; type: physicochemical
# [6] = test system: Leishmania amazonensis; test: Antileishmanial activity against Leishmania amazonensis MHOM/BR/77/LTB0016 amastigotes infected in Balb/c mouse peritoneal macrophages after 72 hrs by hematological dye based light microscopic method; type: functional, organism-based; conditions: MHOM/BR/77/LTB0016, 72 h
# Procedure, shortened: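 Resident BALB/c peritoneal macrophages plated at 1×10^6/mL in RPMI, 1 h at 37 °C in 5% CO2, non-adherent cells washed off. Infected with stationary-phase promastigotes at 3:1 parasite/macrophage for 4 h, free parasites washed off, compounds added for 72 h. Slides stained with hematological dye, infected cells and amastigotes counted in at least 100 macrophages per sample. IC50 by nonlinear regression. Three independent experiments.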
SMILES,solubility [3],solubility [5],pIC50 [6],CC50 at 72 h [1],pIC50 [2],selectivity ratio [4]
CC1(Cc2cc(C(F)(F)F)cc(C(F)(F)F)c2)CC(S(=O)(=O)c2ccc(F)cc2)=C(c2ccc(/C(N)=N/O)cc2)O1 (stereo unspecified),–,–,–,43.1 µM,5.27,8
CCC1(CC)CC(S(=O)(=O)c2ccc(F)cc2)=C(c2ccc(/C(N)=N/O)cc2)O1,–,–,–,91.4 µM,4.52,3
CC1(Cc2ccc([N+](=O)[O-])cc2)CC(S(=O)(=O)c2ccc(F)cc2)=C(c2ccc(/C(N)=N/O)cc2)O1 (stereo unspecified),–,–,–,97.4 µM,4.78,5.8
CC1(Cc2cccc(C(F)(F)F)c2)CC(S(=O)(=O)c2ccc(F)cc2)=C(c2ccc(/C(N)=N/O)cc2)O1 (stereo unspecified),–,–,–,49.8 µM,5.17,7.4
CC1(Cc2ccc(-c3ccccc3)c(F)c2)CC(S(=O)(=O)c2ccc(F)cc2)=C(c2ccc(/C(N)=N/O)cc2)O1 (stereo unspecified),–,–,–,24.5 µM,4.91,2
COc1cc(CC2(C)CC(S(=O)(=O)c3ccc(F)cc3)=C(c3ccc(/C(N)=N/O)cc3)O2)cc(OC)c1OC (stereo unspecified),–,–,–,92.3 µM,4.34,2
N=C(N)c1ccc(OCCCCCOc2ccc(C(=N)N)cc2)cc1 [PENTAMIDINE],–,–,–,–,5.24,1.5
N/C(=N\O)c1ccc(C2=C(S(=O)(=O)c3ccc(F)cc3)CC3(CCCCC3)O2)cc1,–,–,–,92.9 µM,4.31,1.9
Cc1ccc(CC2(C)CC(S(=O)(=O)c3ccc(F)cc3)=C(c3ccc(/C(N)=N/O)cc3)O2)cc1 (stereo unspecified),–,–,–,54.4 µM,4.63,2.3
CC1(Cc2cccc([N+](=O)[O-])c2)CC(S(=O)(=O)c2ccc(F)cc2)=C(c2ccc(/C(N)=N/O)cc2)O1 (stereo unspecified),–,–,–,86.6 µM,4.94,7.5
CC1(Cc2ccccc2C(F)(F)F)CC(S(=O)(=O)c2ccc(F)cc2)=C(c2ccc(/C(N)=N/O)cc2)O1 (stereo unspecified),–,–,4.99,105 µM,5.32,21.9
CC1(C/C=C/c2ccc(C(F)(F)F)cc2)CC(S(=O)(=O)c2ccc(F)cc2)=C(c2ccc(/C(N)=N/O)cc2)O1 (stereo unspecified),–,–,–,43.9 µM,4.76,2.6
CC1(Cc2ccccc2)CC(S(=O)(=O)c2ccc(F)cc2)=C(c2cccc(/C(N)=N/O)c2)O1 (stereo unspecified),–,Insoluble,–,> 200 µM,4.13,> 2.7
CC1(Cc2ccc(-c3ccccc3)cc2)CC(S(=O)(=O)c2ccc(F)cc2)=C(c2ccc(/C(N)=N/O)cc2)O1 (stereo unspecified),–,–,–,33.9 µM,4.83,2.3

# Further lines, with some results ahead:
solubility [3],solubility [5],pIC50 [6],SMILES,CC50 at 72 h [1],pIC50 [2],selectivity ratio [4]
Insoluble,–,–,CC1(Cc2ccc(/C(N)=N/O)cc2)CC(S(=O)(=O)c2ccc(F)cc2)=C(c2ccc(/C(N)=N/O)cc2)O1 (stereo unspecified),42.2 µM,< 4.00,–
Insoluble,Insoluble,–,CC1(Cc2ccc(CO)cc2)CC(S(=O)(=O)c2ccc(F)cc2)=C(c2ccc(/C(N)=N/O)cc2)O1 (stereo unspecified),> 100 µM,< 4.00,–
–,–,5.03,CC1(Cc2ccccc2Br)CC(S(=O)(=O)c2ccc(F)cc2)=C(c2ccc(/C(N)=N/O)cc2)O1 (stereo unspecified),109 µM,5.04,12
–,Insoluble,–,COc1ccc(CC2(C)CC(S(=O)(=O)c3ccc(F)cc3)=C(c3ccc(/C(N)=N/O)cc3)O2)cc1 (stereo unspecified),> 100 µM,4.62,> 4.2
Insoluble,–,–,CC1(Cc2cccc(/C(N)=N/O)c2)CC(S(=O)(=O)c2ccc(F)cc2)=C(c2ccc(/C(N)=N/O)cc2)O1 (stereo unspecified),50.2 µM,< 4.00,–
–,–,5.14,Cc1ccccc1CC1(C)CC(S(=O)(=O)c2ccc(F)cc2)=C(c2ccc(/C(N)=N/O)cc2)O1 (stereo unspecified),77.6 µM,5.68,37
–,–,< 4.70,CC1(Cc2ccc(C(F)(F)F)cc2)CC(S(=O)(=O)c2ccc(F)cc2)=C(c2ccc(/C(N)=N/O)cc2)O1 (stereo unspecified),103 µM,5.09,12.6
–,–,5.17,Cc1cccc(CC2(C)CC(S(=O)(=O)c3ccc(F)cc3)=C(c3ccc(/C(N)=N/O)cc3)O2)c1 (stereo unspecified),112 µM,5.25,19.9
Insoluble,Insoluble,–,CC1(Cc2cccc(CO)c2)CC(S(=O)(=O)c2ccc(F)cc2)=C(c2ccc(/C(N)=N/O)cc2)O1 (stereo unspecified),> 100 µM,< 4.00,–
–,–,5.10,CC1(Cc2ccccc2)CC(S(=O)(=O)c2ccc(F)cc2)=C(c2ccc(/C(N)=N/O)cc2)O1 (stereo unspecified),102 µM,5.27,18.9
